The record followed here is ChEMBL document CHEMBL4396947, “Synthesis and characterization of novel isoform-selective IP6K1 inhibitors” (Bioorg Med Chem Lett, 2019).

The species named for data set [1] is Homo sapiens. Nature of the data set: Inhibition of recombinant human PKBalpha S478G mutant assessed as residual activity at 10 uM using GRPRTSSFAEGKK as substrate incubated for 40 mins in presence of [gamma-33P]ATP at Km concentration by radiometric assay relative to control.
Data set [2] has as its target Inositol hexakisphosphate kinase 3 (Homo sapiens, UniProt Q96PC2). The data set can be described thus: Inhibition of IP6K3 (unknown origin) in presence of ATP at Km concentration by Cheng-Prusoff equation analysis. In short, it runs like this: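 Purified IP6K isoforms run in the ADP-Glo Max kinase assay with 1 mM ATP. Measured IC50 values converted to Ki with the Cheng-Prusoff equation.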

The target in data set [3] is CDK2/Cyclin A2 (Homo sapiens) (UniProt P24941+P20248). Nature of the data set: Inhibition of human full length recombinant CDK2/cyclinA assessed as residual activity at 10 uM using Histone H1 as substrate incubated for 40 mins in presence of [gamma-33P]ATP at Km concentration by radiometric assay relative to control. The class given is protein-complex assay.
Data set [4] concerns the target Calcium/calmodulin-dependent protein kinase type 1 (Homo sapiens) (UniProt Q14012). Nature of the data set: Inhibition of human full length recombinant CAMKI assessed as residual activity at 10 uM using KKLRRTLSFAEPG as substrate incubated for 40 mins in presence of [gamma-33P]ATP at Km concentration by radiometric assay relative to control.
Data set [5] is described as follows: Solubility of compound in pH 7.4 PBS at 100 ug/ml incubated for 2 hrs by LC-MS/MS analysis. Format: physicochemical. Particulars: buffer, pH 7.4, 2 h.
For data set [6], the species on record is Homo sapiens. Nature of the data set: Inhibition of recombinant full-length human AURKA I31F mutant assessed as residual activity at 10 uM using LRRASLG as substrate incubated for 40 mins in presence of [gamma-33P]ATP at Km concentration by radiometric assay relative to control.
Data set [7] concerns the target cAMP-dependent protein kinase catalytic subunit alpha (Homo sapiens) (UniProt P17612). The data set can be described thus: Inhibition of recombinant full length human PRKACA assessed as residual activity at 10 uM using LRRASLG as substrate incubated for 40 mins in presence of [gamma-33P]ATP at Km concentration by radiometric assay relative to control.
The target in data set [8] is Ribosomal protein S6 kinase alpha-1 (Homo sapiens) (UniProt Q15418). Nature of the data set: Inhibition of recombinant full length human RSK1 assessed as residual activity at 10 uM using KKKNRTLSVA as substrate incubated for 40 mins in presence of [gamma-33P]ATP at Km concentration by radiometric assay relative to control.
Data set [9] concerns the target Inositol hexakisphosphate kinase 1 (Homo sapiens, UniProt Q92551). The data set can be described thus: Inhibition of IP6K1 (unknown origin) incubated for 30 mins using IP6 as substrate in presence of ATP by ADP-Glo reagent based luminescence assay. Particulars: read-out: IC50. In short, it runs like this:
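Luminescent ADP-Glo Max format adapted for IP6K, with purified enzyme and ATP at 1 mM, which is consumed as the kinase reaction proceeds. IC50 taken from the resulting inhibition data.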
In general terms: In ADP-Glo the light output rises with the ADP produced.

The target of data set [10] is CDK6/cyclin D3 (Homo sapiens) (UniProt P30281+Q00534). Nature of the data set: Inhibition of human full length recombinant CDK6/cyclinD3 assessed as residual activity at 10 uM using Histone H1 as substrate incubated for 40 mins in presence of [gamma-33P]ATP at Km concentration by radiometric assay relative to control. Format: protein-complex assay.
For data set [11], the target named is Mitogen-activated protein kinase kinase kinase 7 (Homo sapiens) (UniProt O43318). Nature of the data set: Inhibition of recombinant human TAK1 (1 to 303 residues) assessed as residual activity at 10 uM using casein as substrate incubated for 40 mins in presence of [gamma-33P]ATP at Km concentration by radiometric assay relative to control.
The target of data set [12] is Serine/threonine-protein kinase PLK3 (Homo sapiens) (UniProt Q9H4B4). Nature of the data set: Inhibition of recombinant human Plk3 (19 to 301 residues) assessed as residual activity at 10 uM using casein as substrate incubated for 40 mins in presence of [gamma-33P]ATP at Km concentration by radiometric assay relative to control.
Data set [13] addresses Tyrosine-protein kinase Fyn (Homo sapiens) (UniProt P06241). The data set can be described thus: Inhibition of human full length recombinant FYN assessed as residual activity at 10 uM using KVEKIGEGTYGVV as substrate incubated for 40 mins in presence of [gamma-33P]ATP at Km concentration by radiometric assay relative to control.
Data set [14] is described as follows: Half life in human microsomes at 1 uM in presence of NADPH. The class given is ADME, Microsome.
Data set [15] concerns RAF proto-oncogene serine/threonine-protein kinase (Homo sapiens), P04049 [Y340D,Y341D]. The data set can be described thus: Inhibition of recombinant human c-RAF Y340D/Y341D double mutant (360 to end residues) assessed as residual activity at 10 uM using inactive MEK1 as substrate incubated for 40 mins in presence of [gamma-33P]ATP at Km concentration by radiometric assay relative to control.

Data set [16] is filed under the species Homo sapiens. Nature of the data set: Inhibition of recombinant human MAPKAPK2 A399G mutant (46 to end residues) assessed as residual activity at 10 uM using KKLNRTLSVA as substrate incubated for 40 mins in presence of [gamma-33P]ATP at Km concentration by radiometric assay relative to control.
In data set [17] the target is Serine/threonine-protein kinase Chk1 (Homo sapiens) (UniProt O14757). Nature of the data set: Inhibition of human full length recombinant CHK1 assessed as residual activity at 10 uM using KKKVSRSGLYRSP as substrate incubated for 40 mins in presence of [gamma-33P]ATP at Km concentration by radiometric assay relative to control.
Data set [18] concerns the target ALK tyrosine kinase receptor (Homo sapiens) (UniProt Q9UM73). Nature of the data set: Inhibition of human recombinant ALK (1058 to end residues) assessed as residual activity at 10 uM using KKKSPGEYVNIEF as substrate incubated for 40 mins in presence of [gamma-33P]ATP at Km concentration by radiometric assay relative to control.
Data set [19] deals with Serine/threonine-protein kinase Nek2 (Homo sapiens) (UniProt P51955). The data set can be described thus: Inhibition of full length recombinant human NEK2 assessed as residual activity at 10 uM using myelin basic protein as substrate incubated for 40 mins in presence of [gamma-33P]ATP at Km concentration by radiometric assay relative to control.
For data set [20], the target named is 5'-AMP-activated protein kinase catalytic subunit alpha-1 (Homo sapiens) (UniProt Q13131). Nature of the data set: Inhibition of human full length recombinant AMPKalpha1 assessed as residual activity at 10 uM using AMARAASAAALAR as substrate incubated for 40 mins in presence of [gamma-33P]ATP at Km concentration by radiometric assay relative to control.
In data set [21] the target is CDK9/cyclin T1 (Homo sapiens) (UniProt O60563+P50750). The data set can be described thus: Inhibition of recombinant full length human CDK9/CyclinT1 assessed as residual activity at 10 uM using KTFCGTPEYLAPE as substrate incubated for 40 mins in presence of [gamma-33P]ATP at Km concentration by radiometric assay relative to control. Format: protein-complex assay.
In data set [22] the target is Tyrosine-protein kinase receptor TYRO3 (Homo sapiens) (UniProt Q06418). Nature of the data set: Inhibition of recombinant human RSE (451 to end residues) assessed as residual activity at 10 uM using KVEKIGEGTYGVV as substrate incubated for 40 mins in presence of [gamma-33P]ATP at Km concentration by scintillation counting method relative to control.

In brackets after ≈: the same amount, converted by molar mass.

Tyrosine-protein kinase receptor TYRO3 (Homo sapiens), sequence (Q06418 whole entry): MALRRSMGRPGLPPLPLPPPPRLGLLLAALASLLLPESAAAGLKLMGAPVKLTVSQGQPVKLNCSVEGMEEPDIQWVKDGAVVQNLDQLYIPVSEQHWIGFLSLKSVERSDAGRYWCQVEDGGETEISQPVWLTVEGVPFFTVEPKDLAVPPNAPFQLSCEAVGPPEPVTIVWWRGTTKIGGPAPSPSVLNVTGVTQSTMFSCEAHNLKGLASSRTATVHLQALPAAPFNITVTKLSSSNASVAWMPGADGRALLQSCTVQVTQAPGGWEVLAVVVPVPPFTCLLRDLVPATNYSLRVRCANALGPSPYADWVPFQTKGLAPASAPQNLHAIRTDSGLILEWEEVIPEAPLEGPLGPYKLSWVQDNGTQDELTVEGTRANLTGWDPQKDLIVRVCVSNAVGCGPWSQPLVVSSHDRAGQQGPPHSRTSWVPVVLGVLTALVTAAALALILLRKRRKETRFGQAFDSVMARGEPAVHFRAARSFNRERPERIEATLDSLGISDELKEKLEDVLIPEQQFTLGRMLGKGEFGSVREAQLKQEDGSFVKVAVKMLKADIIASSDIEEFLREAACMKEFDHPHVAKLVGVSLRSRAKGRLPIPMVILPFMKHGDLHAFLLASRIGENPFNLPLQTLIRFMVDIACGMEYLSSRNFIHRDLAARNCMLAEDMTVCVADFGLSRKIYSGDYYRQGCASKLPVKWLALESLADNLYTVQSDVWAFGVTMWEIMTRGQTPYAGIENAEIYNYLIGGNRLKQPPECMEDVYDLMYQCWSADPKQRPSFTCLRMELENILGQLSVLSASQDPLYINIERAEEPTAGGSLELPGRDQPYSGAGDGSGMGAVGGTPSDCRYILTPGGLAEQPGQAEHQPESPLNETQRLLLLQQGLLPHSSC
Inositol hexakisphosphate kinase 3, sequence (Q96PC2 whole entry, canonical isoform): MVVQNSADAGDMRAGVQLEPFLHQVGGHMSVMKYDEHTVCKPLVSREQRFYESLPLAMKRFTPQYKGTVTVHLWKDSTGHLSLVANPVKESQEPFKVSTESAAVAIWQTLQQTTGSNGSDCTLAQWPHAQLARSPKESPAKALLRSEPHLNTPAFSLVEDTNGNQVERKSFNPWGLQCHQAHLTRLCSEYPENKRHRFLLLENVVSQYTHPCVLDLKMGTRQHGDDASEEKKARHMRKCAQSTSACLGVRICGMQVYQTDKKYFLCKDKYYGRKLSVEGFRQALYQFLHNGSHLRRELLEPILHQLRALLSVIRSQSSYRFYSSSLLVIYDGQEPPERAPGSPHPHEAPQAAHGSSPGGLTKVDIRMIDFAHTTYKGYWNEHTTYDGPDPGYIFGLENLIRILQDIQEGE
Mitogen-activated protein kinase kinase kinase 7 (Homo sapiens), sequence (O43318 whole entry, the tested form may be a part): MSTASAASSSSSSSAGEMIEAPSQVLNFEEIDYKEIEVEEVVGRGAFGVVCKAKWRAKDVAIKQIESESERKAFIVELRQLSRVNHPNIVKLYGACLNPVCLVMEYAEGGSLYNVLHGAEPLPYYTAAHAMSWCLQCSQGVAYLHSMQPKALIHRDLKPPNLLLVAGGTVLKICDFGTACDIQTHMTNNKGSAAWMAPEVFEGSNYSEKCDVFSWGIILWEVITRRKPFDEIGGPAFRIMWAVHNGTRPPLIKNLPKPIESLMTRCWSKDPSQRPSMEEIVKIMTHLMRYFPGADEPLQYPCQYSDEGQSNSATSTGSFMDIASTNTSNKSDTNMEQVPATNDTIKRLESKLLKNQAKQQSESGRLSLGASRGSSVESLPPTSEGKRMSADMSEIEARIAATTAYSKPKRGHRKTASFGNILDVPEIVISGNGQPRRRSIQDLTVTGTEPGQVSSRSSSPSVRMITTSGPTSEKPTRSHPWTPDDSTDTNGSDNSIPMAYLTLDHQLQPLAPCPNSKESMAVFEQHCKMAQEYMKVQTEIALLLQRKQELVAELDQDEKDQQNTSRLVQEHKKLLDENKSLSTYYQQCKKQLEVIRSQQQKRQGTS
Serine/threonine-protein kinase Nek2 (Homo sapiens), sequence (P51955 whole entry): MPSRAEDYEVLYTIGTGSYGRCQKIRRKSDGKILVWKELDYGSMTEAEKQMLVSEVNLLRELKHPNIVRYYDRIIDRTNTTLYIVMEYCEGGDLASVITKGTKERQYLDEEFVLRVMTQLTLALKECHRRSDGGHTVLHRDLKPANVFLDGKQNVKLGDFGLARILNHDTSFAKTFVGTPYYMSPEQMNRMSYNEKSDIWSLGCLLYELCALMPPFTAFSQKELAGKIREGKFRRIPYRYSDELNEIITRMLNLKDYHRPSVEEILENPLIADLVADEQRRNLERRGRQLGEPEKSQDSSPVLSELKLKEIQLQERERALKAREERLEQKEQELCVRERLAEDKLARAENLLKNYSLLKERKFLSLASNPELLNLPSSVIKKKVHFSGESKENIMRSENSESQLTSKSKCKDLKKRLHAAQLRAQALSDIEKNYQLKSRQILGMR
Inositol hexakisphosphate kinase 1, sequence (Q92551 whole entry): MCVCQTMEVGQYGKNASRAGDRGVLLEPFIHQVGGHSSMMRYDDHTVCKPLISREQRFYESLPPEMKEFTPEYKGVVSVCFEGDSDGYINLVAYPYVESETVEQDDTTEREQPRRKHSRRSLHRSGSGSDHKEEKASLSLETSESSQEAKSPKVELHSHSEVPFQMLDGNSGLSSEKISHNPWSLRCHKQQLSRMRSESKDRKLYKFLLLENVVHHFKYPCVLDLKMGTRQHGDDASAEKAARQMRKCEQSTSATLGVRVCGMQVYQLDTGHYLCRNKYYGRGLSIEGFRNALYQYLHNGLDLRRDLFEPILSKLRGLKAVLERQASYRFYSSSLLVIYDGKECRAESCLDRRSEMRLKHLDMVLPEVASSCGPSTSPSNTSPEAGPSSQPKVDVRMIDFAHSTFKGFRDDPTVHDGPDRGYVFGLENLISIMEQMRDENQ
Ribosomal protein S6 kinase alpha-1 (Homo sapiens), sequence (Q15418 whole entry): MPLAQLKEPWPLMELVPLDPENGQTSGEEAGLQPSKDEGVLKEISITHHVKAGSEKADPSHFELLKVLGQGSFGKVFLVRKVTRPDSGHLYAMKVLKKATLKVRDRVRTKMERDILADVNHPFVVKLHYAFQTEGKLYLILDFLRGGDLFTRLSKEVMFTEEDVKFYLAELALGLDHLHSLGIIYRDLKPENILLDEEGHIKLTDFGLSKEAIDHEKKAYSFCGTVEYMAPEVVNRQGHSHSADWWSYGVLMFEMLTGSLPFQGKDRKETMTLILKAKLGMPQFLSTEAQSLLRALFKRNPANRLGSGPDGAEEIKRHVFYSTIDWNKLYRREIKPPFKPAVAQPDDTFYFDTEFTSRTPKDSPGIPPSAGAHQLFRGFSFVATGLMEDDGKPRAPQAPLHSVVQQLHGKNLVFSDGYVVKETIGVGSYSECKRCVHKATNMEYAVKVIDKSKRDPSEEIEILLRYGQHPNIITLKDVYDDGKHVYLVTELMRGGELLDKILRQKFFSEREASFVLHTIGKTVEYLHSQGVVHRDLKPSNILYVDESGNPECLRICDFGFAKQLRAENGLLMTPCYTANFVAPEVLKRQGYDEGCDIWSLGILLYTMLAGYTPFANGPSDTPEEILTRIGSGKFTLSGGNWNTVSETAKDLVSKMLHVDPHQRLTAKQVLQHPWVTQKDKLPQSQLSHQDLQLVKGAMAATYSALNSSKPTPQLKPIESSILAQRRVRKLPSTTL
Serine/threonine-protein kinase PLK3 (Homo sapiens), sequence (Q9H4B4 whole entry, looked up, the tested form may be a part): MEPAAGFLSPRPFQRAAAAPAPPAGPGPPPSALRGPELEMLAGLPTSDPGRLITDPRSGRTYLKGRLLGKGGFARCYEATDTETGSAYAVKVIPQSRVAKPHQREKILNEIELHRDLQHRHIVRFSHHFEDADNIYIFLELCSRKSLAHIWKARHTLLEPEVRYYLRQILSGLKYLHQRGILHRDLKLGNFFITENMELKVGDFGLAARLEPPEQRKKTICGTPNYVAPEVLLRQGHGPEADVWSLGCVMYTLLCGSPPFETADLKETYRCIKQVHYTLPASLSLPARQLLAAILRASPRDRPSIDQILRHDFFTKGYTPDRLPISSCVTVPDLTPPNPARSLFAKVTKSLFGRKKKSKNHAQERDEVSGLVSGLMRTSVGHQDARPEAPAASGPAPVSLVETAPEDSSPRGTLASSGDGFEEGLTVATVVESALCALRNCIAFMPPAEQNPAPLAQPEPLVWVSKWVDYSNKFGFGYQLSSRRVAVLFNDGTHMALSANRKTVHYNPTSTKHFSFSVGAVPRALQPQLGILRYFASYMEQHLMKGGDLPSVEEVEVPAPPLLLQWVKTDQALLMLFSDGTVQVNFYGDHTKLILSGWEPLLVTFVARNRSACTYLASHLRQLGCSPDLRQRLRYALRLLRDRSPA
Serine/threonine-protein kinase Chk1 (Homo sapiens), sequence (O14757 whole entry): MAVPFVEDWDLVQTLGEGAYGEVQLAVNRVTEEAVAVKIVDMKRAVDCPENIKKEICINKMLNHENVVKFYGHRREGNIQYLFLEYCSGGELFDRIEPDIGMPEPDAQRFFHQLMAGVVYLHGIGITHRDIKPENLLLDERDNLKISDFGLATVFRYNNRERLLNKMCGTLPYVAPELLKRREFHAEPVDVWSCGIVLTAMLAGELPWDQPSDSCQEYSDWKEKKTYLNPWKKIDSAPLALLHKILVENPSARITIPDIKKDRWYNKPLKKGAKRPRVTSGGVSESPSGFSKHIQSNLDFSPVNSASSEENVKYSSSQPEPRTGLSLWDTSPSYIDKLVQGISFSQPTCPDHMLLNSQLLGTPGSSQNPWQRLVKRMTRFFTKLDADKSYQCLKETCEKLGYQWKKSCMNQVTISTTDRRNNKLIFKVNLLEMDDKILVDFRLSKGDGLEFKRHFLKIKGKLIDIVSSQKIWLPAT
Calcium/calmodulin-dependent protein kinase type 1 (Homo sapiens), sequence (Q14012 whole entry, looked up): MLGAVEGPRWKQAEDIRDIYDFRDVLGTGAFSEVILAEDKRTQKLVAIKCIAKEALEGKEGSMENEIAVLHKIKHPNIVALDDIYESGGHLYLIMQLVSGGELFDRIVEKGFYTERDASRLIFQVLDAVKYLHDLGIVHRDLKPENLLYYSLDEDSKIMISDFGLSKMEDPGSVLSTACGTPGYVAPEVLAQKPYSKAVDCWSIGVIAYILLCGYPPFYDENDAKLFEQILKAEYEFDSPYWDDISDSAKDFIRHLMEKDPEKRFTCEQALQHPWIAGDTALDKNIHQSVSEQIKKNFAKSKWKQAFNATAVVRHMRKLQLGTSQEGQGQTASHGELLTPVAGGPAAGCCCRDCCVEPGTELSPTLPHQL

Turning to `COc1ccc2c(CCNc3nc(NCc4ccc(=O)[nH]c4)c4nc[nH]c4n3)c[nH]c2c1`, the Activity is 84% in the data set listed under Homo sapiens [1]; 90% in data set [3]; 77% in data set [4]; 46% in the data set listed under Homo sapiens [6]; 77% in [7]; 45% in data set [8]. Moreover, the Activity in data set [10] is 82%; in data set [11], 66%; in [12], 109%; in data set [13], 84%; in [15], -3%; in the data set filed under Homo sapiens [16], 102%. Further, the Activity in data set [17] is 91%; in data set [18], 88%; in data set [19], 87%; in data set [20], 97%; in data set [21], 79%; in data set [22] it was 91%. Further, in data set [2], the Ki (as a rule, the equilibrium dissociation constant of an inhibitor or competing ligand from its target) is 9.62 µM. In addition, the solubility – broadly, the dissolved amount per volume that the medium holds – in [5] came out at 51 µg/mL (≈ 118 µM). Moreover, the concentration for half-maximal inhibition (IC50) (as a rule, the concentration that gives 50% inhibition) in data set [9] was determined as 0.75 µM. In addition, the t1/2 in data set [14] worked out at 42 min.
